Source: ChEMBL document CHEMBL4819122, “Novel 4-(piperazin-1-yl)quinolin-2(1H)-one bearing thiazoles with antiproliferative activity through VEGFR-2-TK inhibition” (Bioorg Med Chem, 2021)
Calls of active or inactive are those of the source. No cut-off for these calls is given here.

Tests used:
UACC-257 = test: Cytotoxicity against human UACC-257 assessed as growth inhibition at 10 uM by NCI protocol relative to control; assay type: functional; settings: read-out: GI
Outline: (§1)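 Run by the NCI under its standard protocol: one dose of 10 μM against a sixty-line panel from nine human tumour tissues. Result given as percent growth inhibition of treated cells relative to untreated cells.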

HT-29 = test: Cytotoxicity against human HT29 assessed as growth inhibition at 10 uM by NCI protocol relative to control; assay type: functional; settings: read-out: GI
Outline: (§2)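 Run by NCI as a single-dose screen at 10 μM across the sixty-cell-line panel, which covers nine human tumour tissue types. The read-out is percent growth inhibition of treated cells relative to untreated cells.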

IGROV-1 = test: Cytotoxicity against human IGROVI assessed as growth inhibition at 10 uM by NCI protocol relative to control; assay type: functional; settings: read-out: GI; outline: as §2
MDA-MB-435 = test: Cytotoxicity against human MDA-MB-435 assessed as growth inhibition at 10 uM by NCI protocol relative to control; assay type: functional, cell-based; outline: as §2
DU-145 = test: Cytotoxicity against human DU-145 assessed as growth inhibition at 10 uM by NCI protocol relative to control; assay type: functional; settings: read-out: GI; outline: as §2
ACHN = test: Cytotoxicity against human ACHN assessed as growth inhibition at 10 uM by NCI protocol relative to control; assay type: functional; settings: read-out: GI; outline: as §2
SW-620 = test: Cytotoxicity against human SW-620 assessed as growth inhibition at 10 uM by NCI protocol relative to control; assay type: functional; settings: read-out: GI; outline: as §1
SK-OV-3 = test: Cytotoxicity against human SK-OV-3 assessed as growth inhibition at 10 uM by NCI protocol relative to control; assay type: functional; settings: read-out: GI; outline: as §2
SF-539 = test: Cytotoxicity against human […] assessed as growth inhibition at 10 uM by NCI protocol relative to control; assay type: functional; settings: read-out: GI; outline: as §2
BT-549 = test: Cytotoxicity against human BT-549 assessed as growth inhibition at 10 uM by NCI protocol relative to control; assay type: functional; settings: read-out: GI; outline: as §2
CAKI-1 = test: Cytotoxicity against human Caki1 assessed as growth inhibition at 10 uM by NCI protocol relative to control; assay type: functional; settings: read-out: GI; outline: as §2
OVCAR-8 = test: Cytotoxicity against human OVCAR-8 assessed as growth inhibition at 10 uM by NCI protocol relative to control; assay type: functional; settings: read-out: GI; outline: as §2
UO-31 = test: Cytotoxicity against human UO31 assessed as growth inhibition at 10 uM by NCI protocol relative to control; assay type: functional; settings: read-out: GI; outline: as §1
HCC 2998 = test: Cytotoxicity against human HCC-2998 assessed as growth inhibition at 10 uM by NCI protocol relative to control; assay type: functional; settings: read-out: GI; outline: as §2
U-251 = test: Cytotoxicity against human U251 assessed as growth inhibition at 10 uM by NCI protocol relative to control; assay type: functional; settings: read-out: GI; outline: as §1
HOP-92 = test: Cytotoxicity against human HOP-92 assessed as growth inhibition at 10 uM by NCI protocol relative to control; assay type: functional; settings: read-out: GI; outline: as §2
MDA-MB-468 = test: Cytotoxicity against human MDA-MB-468 assessed as growth inhibition at 10 uM by NCI protocol relative to control; assay type: functional; settings: read-out: GI; outline: as §2
T47D [1] = test: Cytotoxicity against human T47D cells assessed as reduction in cell viability after 3 hrs by MTT assay
NCI-H322M = test: Cytotoxicity against human NCI-H322M assessed as growth inhibition at 10 uM by NCI protocol relative to control; assay type: functional; settings: read-out: GI; outline: as §2
MCF7 = test: Cytotoxicity against human MCF7 assessed as growth inhibition at 10 uM by NCI protocol relative to control; assay type: functional; settings: read-out: GI; outline: as §2
M14 = test: Cytotoxicity against human M14 assessed as growth inhibition at 10 uM by NCI protocol relative to control; assay type: functional; settings: read-out: GI; outline: as §2
Malme-3M = test: Cytotoxicity against human MALME-3M assessed as growth inhibition at 10 uM by NCI protocol relative to control; assay type: functional; settings: read-out: GI; outline: as §2
RXF 393 = test: Cytotoxicity against human RXF 393 assessed as growth inhibition at 10 uM by NCI protocol relative to control; assay type: functional; settings: read-out: GI; outline: as §2
NCI-H522 = test: Cytotoxicity against human NCI-H522 assessed as growth inhibition at 10 uM by NCI protocol relative to control; assay type: functional; settings: read-out: GI; outline: as §2
UACC-62 = test: Cytotoxicity against human UACC-62 assessed as growth inhibition at 10 uM by NCI protocol relative to control; assay type: functional; settings: read-out: GI; outline: as §1
SF-295 = test: Cytotoxicity against human SF-295 assessed as growth inhibition at 10 uM by NCI protocol relative to control; assay type: functional; settings: read-out: GI; outline: as §2
TK-10 = test: Cytotoxicity against human TK-10 assessed as growth inhibition at 10 uM by NCI protocol relative to control; assay type: functional; settings: read-out: GI; outline: as §1
A549 = test: Cytotoxicity against human A549 assessed as growth inhibition at 10 uM by NCI protocol relative to control; assay type: functional; settings: read-out: GI; outline: as §2
SNB-19 = test: Cytotoxicity against human SNB-19 assessed as growth inhibition at 10 uM by NCI protocol relative to control; assay type: functional; settings: read-out: GI; outline: as §1
EKVX = test: Cytotoxicity against human EKVX assessed as growth inhibition at 10 uM by NCI protocol relative to control; assay type: functional; settings: read-out: GI; outline: as §2
NCI-H23 = test: Cytotoxicity against human NCI-H23 assessed as growth inhibition at 10 uM by NCI protocol relative to control; assay type: functional; settings: read-out: GI; outline: as §2
MDA-MB-231 = test: Cytotoxicity against human MDA-MB-231 assessed as growth inhibition at 10 uM by NCI protocol relative to control; assay type: functional; settings: read-out: GI; outline: as §2
HCT-15 = test: Cytotoxicity against human HCT-15 assessed as growth inhibition at 10 uM by NCI protocol relative to control; assay type: functional; settings: read-out: GI; outline: as §2
COLO 205 = test: Cytotoxicity against human COLO 205 assessed as growth inhibition at 10 uM by NCI protocol relative to control; assay type: functional; settings: read-out: GI; outline: as §2
SNB-75 = test: Cytotoxicity against human SNB-75 assessed as growth inhibition at 10 uM by NCI protocol relative to control; assay type: functional; settings: read-out: GI; outline: as §1
KM12 = test: Cytotoxicity against human KM12 assessed as growth inhibition at 10 uM by NCI protocol relative to control; assay type: functional; settings: read-out: GI; outline: as §2
OVCAR-3 = test: Cytotoxicity against human OVCAR-3 assessed as growth inhibition at 10 uM by NCI protocol relative to control; assay type: functional; settings: read-out: GI; outline: as §2
A498 = test: Cytotoxicity against human A498 assessed as growth inhibition at 10 uM by NCI protocol relative to control; assay type: functional; settings: read-out: GI; outline: as §2
T47D [2] = test: Cytotoxicity against human T-47D assessed as growth inhibition at 10 uM by NCI protocol relative to control; assay type: functional; settings: read-out: GI; outline: as §1
HL-60 = test: Cytotoxicity against human HL60 assessed as growth inhibition at 10 uM by NCI protocol relative to control; assay type: functional; settings: read-out: GI; outline: as §2
NCI/ADR-RES = test: Cytotoxicity against human NCl/ADR-RES assessed as growth inhibition at 10 uM by NCI protocol relative to control; assay type: functional; settings: read-out: GI; outline: as §2
SK-MEL-28 = test: Cytotoxicity against human SK-MEL-28 assessed as growth inhibition at 10 uM by NCI protocol relative to control; assay type: functional; settings: read-out: GI; outline: as §2

O=C(CN1CCN(c2cc(=O)[nH]c3ccc(F)cc23)CC1)Nc1nc(-c2ccc(Cl)cc2)cs1
inhibition of growth at 10 µM (UACC-257): 31.3%
inhibition of growth at 10 µM (HT-29): 25.6%
inhibition of growth at 10 µM (IGROV-1): 50.8%
growth inhibition (GI) (MDA-MB-435): inactive
inhibition of growth at 10 µM (DU-145): 41.1%
inhibition of growth at 10 µM (ACHN): 38.5%
inhibition of growth at 10 µM (SW-620): 41.2%
inhibition of growth at 10 µM (SK-OV-3): 11.9%
inhibition of growth at 10 µM (SF-539): 30.5%
inhibition of growth at 10 µM (BT-549): 27.5%
inhibition of growth at 10 µM (CAKI-1): 55.5%
inhibition of growth at 10 µM (OVCAR-8): 24%
inhibition of growth at 10 µM (UO-31): 38%
inhibition of growth at 10 µM (HCC 2998): 30.9%
inhibition of growth at 10 µM (U-251): 37.3%
inhibition of growth at 10 µM (HOP-92): 29.7%
inhibition of growth at 10 µM (MDA-MB-468): 51.4%
IC50 (T47D [1]): 2730 nM
inhibition of growth at 10 µM (NCI-H322M): 21.3%
inhibition of growth at 10 µM (MCF7): 39.7%
inhibition of growth at 10 µM (M14): 30.6%
inhibition of growth at 10 µM (Malme-3M): 43.3%
inhibition of growth at 10 µM (RXF 393): 37.6%
inhibition of growth at 10 µM (NCI-H522): 25.9%
inhibition of growth at 10 µM (UACC-62): 32%
inhibition of growth at 10 µM (SF-295): 20.4%
inhibition of growth at 10 µM (TK-10): 34.3%
inhibition of growth at 10 µM (A549): 44.4%
inhibition of growth at 10 µM (SNB-19): 30.8%
inhibition of growth at 10 µM (EKVX): 43.3%
inhibition of growth at 10 µM (NCI-H23): 28.8%
inhibition of growth at 10 µM (MDA-MB-231): 16.6%
inhibition of growth at 10 µM (HCT-15): 34.9%
inhibition of growth at 10 µM (COLO 205): 14.5%
inhibition of growth at 10 µM (SNB-75): 46.2%
inhibition of growth at 10 µM (KM12): 30.1%
inhibition of growth at 10 µM (OVCAR-3): 16.9%
inhibition of growth at 10 µM (A498): 60.5%
inhibition of growth at 10 µM (T47D [2]): 73.2%
inhibition of growth at 10 µM (HL-60): 38.3%
inhibition of growth at 10 µM (NCI/ADR-RES): 41.9%
inhibition of growth at 10 µM (SK-MEL-28): 17.3%
